In the library only some 7.2% were active in any assay of this set; here they are far more common.
M1 agonist – activates the M1 muscarinic receptor. 64,000 tested, 3% active. CHO-M1 cells, Fluo-4 calcium fluorescence, agonist mode; stronger effect = higher value. B-score at 10 µM;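 active means fluorescence rise, raw or as B-score row- and column-corrected plate score, outside the 99.7% band of its plate's samples, either direction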
M1 antag – blocks the rat M1 muscarinic receptor response to acetylcholine | P08482 | CHO-M1 cells, Fluo-4 calcium, ACh EC80 antagonist mode; stronger effect = lower value | B-score at 10 µM | 64,000 tested, 3.4% active;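 active means calcium fluorescence response, raw or row-and-column corrected B-score, differing from the plate sample mean either way at a set confidence level, mostly lower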
hDAT+cocaine – changed human dopamine transporter uptake under cocaine IC80; LLC-PK1 hDAT cells, [14C]-dopamine uptake with cocaine IC80; actives deviate in either direction; 110,000 tested, 1.3% active; Q01959; B-score at 10 µM;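 active means Z score or B-score, a plate-position-corrected score, falls beyond the plate's 99.7% confidence bounds, in either direction; inactive means both scores lie inside the 99.7% bounds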
Target sequence (Q01959 whole entry, looked up): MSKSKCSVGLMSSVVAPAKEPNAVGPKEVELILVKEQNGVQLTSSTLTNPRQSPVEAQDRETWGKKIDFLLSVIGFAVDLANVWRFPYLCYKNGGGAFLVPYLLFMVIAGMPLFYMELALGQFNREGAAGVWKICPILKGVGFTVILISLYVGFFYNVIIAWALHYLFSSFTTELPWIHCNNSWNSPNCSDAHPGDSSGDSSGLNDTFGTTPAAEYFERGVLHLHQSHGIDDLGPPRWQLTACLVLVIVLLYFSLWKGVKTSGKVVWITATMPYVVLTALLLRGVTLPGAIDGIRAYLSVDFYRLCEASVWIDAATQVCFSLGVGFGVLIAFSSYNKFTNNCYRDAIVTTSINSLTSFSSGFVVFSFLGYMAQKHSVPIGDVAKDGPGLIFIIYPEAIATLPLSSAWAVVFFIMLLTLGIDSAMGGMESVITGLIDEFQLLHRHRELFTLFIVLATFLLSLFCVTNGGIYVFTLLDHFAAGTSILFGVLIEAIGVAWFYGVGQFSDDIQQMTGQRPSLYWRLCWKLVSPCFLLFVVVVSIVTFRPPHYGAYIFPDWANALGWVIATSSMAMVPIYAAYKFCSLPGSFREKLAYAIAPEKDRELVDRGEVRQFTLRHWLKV
HEK293 NFkB inh – inhibitors of the PMA/ionomycin-induced NF-kB reporter in HEK293 cells; HEK-293 NF-kB luciferase reporter, luminescence; inhibition, % at 3 µM; 62,000 tested, 0.21% active;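 active means inhibition above the mean of all tested compounds plus 3 SD, cut at about 40% in these data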
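Reagent: PMA plus ionomycin mix as NF-kB-activating stimulus. Assay system: NF-kB luciferase reporter HEK-293 cells. Technique: luminescence from luciferase substrate reagent. Incubation: 1 h compound pre-incubation, 16 h PMA/ionomycin at 37 °C. Benchmarks: DMSO only as uninhibited control, 10 µM reference inhibitor as full inhibition. Repeats: tested once.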
BAP1 inh – human BAP1 deubiquitinase inhibition; recombinant BAP1, Ub-AMC hydrolysis fluorescence kinetic; stronger effect = lower value; calls only at 20 µM; 72,000 tested, 0.48% active;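 active means activity remaining at or below 50% of control, provided the compound also passes the data quality filters; inactive means the rest, including low values that fail the filters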
D1 allo mod – allosterically modulates the human D1 dopamine receptor; 58,000 tested, 5.9% active; HEK293 D1, CRE-luciferase, dopamine EC30 potentiation; actives deviate in either direction; B-score at 10 µM; AID 641;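 active means luminescence count or its row- and column-corrected plate score outside the 99.7% band of the plate's sample wells, on either side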
Hits are given with their value; . = inactive; / = no result given.

SMILES	M1 agonist	M1 antag	hDAT+cocaine	HEK293 NFkB inh	BAP1 inh	D1 allo mod
Cc1nc(NCCc2ccc(S(N)(=O)=O)cc2)c2c(C)c(C)sc2n1	/	/	.	/	/	/
Nc1ccc(C(=O)Nc2ccc(Cc3ccc(NC(=O)c4ccc(N)cc4)cc3)cc2)cc1	/	/	/	/	.	/
CC1(C)c2[nH]c3ccccc3c2C[C@H]2C(=O)N(Cc3ccccc3)C(=O)N21	/	/	2.8	/	/	/
CCOC(=O)c1ccc(N2C(=O)c3n[nH]c(C)c3C2c2ccc(OC)c(OC)c2)cc1 (stereo not given)	.	.	.	.	.	-2.3
CC1CCc2nc(NC(=O)C3CCCO3)sc2C1 (stereo not given)	.	.	.	.	.	-4.6
COc1ccc(S(=O)(=O)NC(C)C(=O)Nc2ccccc2C(F)(F)F)cc1 (stereo not given)	/	/	-1.7	/	/	/
CCOC(=O)C(=CNc1cccc(C)c1C)C(=O)OCC	/	/	6.1	/	/	/
CC(c1ccccc1)C1C(C#N)=C(N)OC2=C1C(=O)CC(C)(C)C2 (stereo not given)	.	.	2.8	.	.	.
O=C(c1cc2n(n1)C(C(F)(F)F)CC(c1ccco1)N2)N1CCc2ccccc2C1 (stereo not given)	.	.	.	.	.	.
CN(C)c1ccc(-c2nc3ccccc3n2C)cc1	.	.	.	.	/	-5.12
CCCn1c(C(O)c2ccc(C(C)C)cc2)nc2ccccc21 (stereo not given)	/	/	/	/	.	/
O=C(CCS(=O)(=O)Cc1ccccc1)NCC1CCCO1 (stereo not given)	.	.	2.1	.	.	.
CCOC(=O)c1cc2c(=O)n3ccccc3nc2n(Cc2ccccc2)c1=N	.	.	.	.	/	.
CCCC(=O)C1=C(O)C(C(=O)OC)C(C)(C)CC1=Nc1cccc2ccccc12 (stereo not given)	/	/	3	/	/	/
COc1ccc(Br)cc1C1C(N2C(=O)c3ccc([N+](=O)[O-])cc3C2=O)C(=O)N1c1ccc(C)cc1C (stereo not given)	/	/	/	/	.	/
COc1ccc(-c2nnc3ccc(SCC(=O)N4CCN(c5ccccc5)CC4)nn23)cc1OC	6	.	/	.	.	.
COc1cccc(Nc2nnc(SCc3cc([N+](=O)[O-])cc4c3OCOC4)s2)c1	/	/	-3.4	/	/	/
O=C(NNC(=O)C1CCCN(c2ncccn2)C1)c1ccc(F)cc1 (stereo not given)	/	/	.	/	/	/
Cc1nc(NC2=NCN(Cc3ccc4c(c3)OCO4)CN2)nc2ccccc12	.	-9.2	/	.	.	/
Cc1cccc(NC(=O)c2ccc(S(=O)(=O)N(C)C)cc2)c1	.	.	3.1	.	.	.
COC(=O)n1c(=O)oc2cc(S(=O)(=O)N3CCCCC3)ccc21	.	.	.	.	.	-6.8
O=C1C(N2CCOCC2)=C(n2nnc3ccccc32)C(=O)c2ccccc21	/	/	-3.9	/	/	/
COc1ccc(NC(=O)c2ccccn2)cc1	/	/	.	/	/	/
CCn1c(C(O)(c2ccccc2)c2ccc(C)cc2)nc2ccccc21 (stereo not given)	/	/	/	/	.	/
Cn1cccc1Cc1nnc(SCC(=O)Nc2ccc(F)cc2F)n1-c1ccc(F)cc1	.	.	-8.4	.	.	.
SMILES	M1 agonist	M1 antag	hDAT+cocaine	HEK293 NFkB inh	BAP1 inh	D1 allo mod
CN1CCN(CCCNC(=O)c2cc3c(-c4ccc(Cl)cc4)nn(C)c3s2)CC1	.	.	.	.	.	-2.03
CCCOc1ccc(/C=c2\sc3nc(-c4ccco4)nn3c2=O)cc1OCC	25	.	/	.	.	.
CCN(CC)CCn1c(=N)n(CC(=O)OC)c2ccccc21	/	/	/	/	.	/
COc1ccc(-c2nc(CS(=O)(=O)CC(=O)NCCc3cc(OC)ccc3OC)c(C)o2)cc1	.	.	.	.	.	.
CCCc1ccc(O)c(N=Cc2cc([N+](=O)[O-])cc(OC)c2O)c1	/	/	/	/	.	/
COc1ccc(N(C)C(=O)CCC(=O)Nc2ccc3nc(N4CCOCC4)cc(C)c3c2)c(OC)c1	.	.	3.2	.	/	.
Cc1cc(C)c2cc(CN(CCN3CCCC3)C(=O)Nc3ccc(F)cc3)c(=O)[nH]c2c1	.	.	.	.	.	-3.1
Cc1ccc(C(=O)c2coc3ccc(O)c(CN4CCN(C)CC4)c23)cc1	.	.	.	.	.	-3.1
Cc1cc(N2CCN(C)CC2)nc2ccc(NC(=O)c3ccc(Br)o3)cc12	.	.	.	.	/	-4.2
CC(=O)Nc1cc(-c2ccc(Cl)cc2)nn1-c1ccccc1	/	/	.	/	/	/
CC1(C)Cc2c(sc3ncn4nc(-c5ccco5)nc4c23)CO1	.	.	/	/	.	5.9
CCn1c(-c2ccc3ncccc3c2)n[nH]c1=S	/	/	3.1	/	/	/
CC(C)OC(=O)c1cc2c(ccn2C)n1CC(=O)N1CCC(Cc2ccccc2)CC1	/	/	2.2	/	/	/
Clc1ccc(COn2nnc3ccccc32)c(Cl)c1	.	.	.	45	/	.
CCN1CCN(C(c2cccs2)C(C)NC(=O)c2ccccc2OC)CC1 (stereo not given)	.	.	.	.	.	.
Clc1ccccc1-c1nc(-c2cccnc2)no1	.	.	.	.	.	-1.5
Cc1ccccc1-n1nc2c(c1NC(=O)c1ccc(S(=O)(=O)N3CCCCC3)cc1)CSC2	/	/	/	/	.	/
Cc1cc2oc(=O)cc(CSc3nc(N)cc(N)n3)c2cc1C(C)C	/	/	.	/	/	/
COC(=O)c1c(NC(=O)COc2ccc(Cl)cc2C)sc2c1CCC2	/	/	/	/	.	/
CCN(CC)c1cc2nc(C)n(Cc3ccccc3)c(=O)c2cc1NC(=O)C1CC1	/	/	.	/	/	/
CCCC(=O)C1=C(O)C(C(=O)OC)C(C)(C)CC1=N (stereo not given)	.	.	-3.2	.	.	.
CC1CCc2nc(NC(=O)c3ccco3)sc2C1 (stereo not given)	.	.	.	.	.	-7.5
O=c1oc2ccccc2c2nccnc12	.	.	.	.	.	.
COc1ccc(Nc2ncc3c(n2)CC(c2ccccc2)CC3=O)cc1 (stereo not given)	.	.	.	.	.	9.8
O=C(NC1CCCC1)c1csc2c1CCCC2	.	.	.	.	.	.
SMILES	M1 agonist	M1 antag	hDAT+cocaine	HEK293 NFkB inh	BAP1 inh	D1 allo mod
CCCCCCC1CCC(c2ccc(C(N)=O)c(Cl)n2)CC1 (stereo not given)	/	/	/	/	.	/
O=C1CCC(=O)N1c1nc2n(n1)C(c1ccccc1)C=C(c1ccc(Br)cc1)N2 (stereo not given)	26	.	.	/	.	/
COc1cc(OC)cc(C(=O)Nc2ccccc2-c2nc3ccccc3[nH]2)c1	/	/	/	/	.	/
CCCC(=O)Nc1ccc(-c2nc3cc(C)ccc3o2)cc1	.	.	.	.	.	-5.1
COc1ccc(-n2c(Cc3cccn3C)nnc2SCC(=O)Nc2ccc(C)cc2)cc1	.	.	2.3	.	.	.
COCCn1c(SCc2nnc(-c3ccccc3)o2)nc2sc3c(c2c1=O)CCC3	.	.	.	.	.	-5
COc1cccc2cc(-c3nc4ccccc4[nH]3)c(=Nc3cccc(C#N)c3)oc12	/	/	/	/	.	/
CC(C)N(Cc1nc(-c2ccccc2)no1)C(=O)CCCN1C(=O)c2ccccc2C1=O	.	.	2.4	.	.	.
Cc1cccc(OCc2nc(-c3nonc3N)no2)c1C	/	/	.	.	.	.
O=c1oc2ccc(Br)cc2cc1-c1nc(-c2ccc(Br)cc2)cs1	/	/	/	/	.	/
COCCn1c(C)nc2oc3ccc(Br)cc3c(=O)c2c1=O	.	1.9	.	.	.	.
CN1CCN(c2ccc(NC(=O)c3ccc4c(c3)OCO4)cc2)CC1	.	.	.	.	.	-5.1
O=C(c1ccccc1)c1cc2c(ccc3ccccc32)oc1=O	/	/	/	/	.	/
CC1(NCC(O)COc2cccc3[nH]ccc23)CCC(C(C)(C)NC(=O)CBr)CC1 (stereo not given)	/	/	/	/	.	/
O=C(COc1ccccc1[N+](=O)[O-])Nc1ccccc1[N+](=O)[O-]	/	/	/	/	.	/
